This is an account of results in ChEMBL document CHEMBL3351306, “Physicochemical property-driven optimization of diarylaniline compounds as potent HIV-1 non-nucleoside reverse transcriptase inhibitors” (Bioorg Med Chem Lett, 2014).

≈ marks a conversion by molar mass, not a printed value.

A word on the EC50: it is the midpoint of the concentration-response curve. The term CC50 denotes the concentration that lowers cell viability or growth by half. The term solubility denotes how much of the substance goes into solution per volume. Lower therefore signals a poorly soluble substance. What is called logP is a log measure of how a compound divides between an organic and an aqueous phase.

Data set [1] has as its system Human immunodeficiency virus 1. As to the kind of experiment: Antiviral activity against wild type HIV1 3B infected in human MT2 cells assessed as inhibition of viral replication. The class given is functional, organism-based. The conditions noted are these: Human immunodeficiency virus 1, 3B.
The subject of the next data set is MT2. Description: Cytotoxicity against human MT2 cells assessed as cell viability. It counts as cell-based. Summed up: (§1)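 Run in MT-2 cells, at least in triplicate, reported as mean ± SD; the paired antiviral measurement used wild-type HIV-1 IIIB replication in MT-2 cells.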
The nature of data set [2]: Selectivity index, ratio of CC50 for human MT2 cells to EC50 for wild type HIV1 3B. It counts as toxicity, cell-based. The conditions noted are these: read-out: Selectivity Index. The gist of the method: as §1
For data set [3], the system named is Human immunodeficiency virus 1. Description: Fold resistance, ratio of EC50 for HIV1 A17 expressing K103N/Y181C mutant infected in human MT2 cells to EC50 for wild-type HIV1 3B infected in human MT2 cells. It counts as functional.
A short description of data set [4]: Aqueous solubility of the compound at pH 2 by HPLC analysis. The class given is physicochemical. As to conditions: buffer. The gist of the method:
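Solubility in aqueous buffer at pH 2.0, chosen to mimic stomach conditions; dissolved compound quantified by HPLC.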

The nature of data set [5]: Aqueous solubility of the compound at pH 7.4 by HPLC analysis. As to conditions: buffer. It counts as physicochemical. The gist of the method:
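Solubility in aqueous buffer at pH 7.4, chosen to mimic plasma conditions; dissolved compound quantified by HPLC.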

The nature of data set [6]: Lipophilicity, log P of the compound by HPLC analysis. It counts as physicochemical. Summed up: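 Log P determined experimentally by HPLC at pH 7.4.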
The test system of data set [7] is Human immunodeficiency virus 1. As to the kind of experiment: Antiviral activity against drug-resistant HIV1 A17 expressing K103N/Y181C mutant infected in human MT2 cells assessed as inhibition of viral replication. The conditions noted are these: Human immunodeficiency virus 1, A17, MT2.

On to `Cc1cc(C#N)cc(C)c1Oc1cc(Nc2ccc(C#N)cc2)c(N)cc1CO`, for which the 50% effective concentration (EC50) was determined as 1.07 nM in data set [1] and 33.1 nM in data set [7]. Besides, the half-maximal cytotoxic concentration (CC50) with MT2 was 122000 nM. In addition, the selectivity ratio in data set [2] stood at 114000. Also, in data set [3], the “Ratio EC50” value came out at 30.9. The solubility in data set [4] was 9.12 µg/mL (≈ 23.7 µM); in data set [5], 0.86 µg/mL (≈ 2.24 µM). The logP in data set [6] came to 3.57.

For the compound `CNCc1cc(N)c(Nc2ccc(C#N)cc2)cc1Oc1c(C)cc(C#N)cc1C`, the EC50 stood at 9.94 nM in data set [1] and 115 nM in data set [7]. Further, the cytotoxic concentration (CC50) with MT2 worked out at 12700 nM. In data set [2], the selectivity ratio came to 1280. The “Ratio EC50” value in data set [3] turned out to be 11.6. Further, the figures for the solubility in data set [4] and in data set [5] were 263 µg/mL (≈ 662 µM) and 159 µg/mL (≈ 400 µM), respectively. For the same compound, in data set [6], the logP was found to be 1.86.

In the case of `Cc1cc(C#N)cc(C)c1Oc1cc(Nc2ccc(C#N)cc2)c(N)cc1CNC1CC1`, the EC50 was 10.6 nM in data set [1] and 130 nM in data set [7]. Also, in the data set on MT2, the cytotoxic concentration (CC50) is 12100 nM. Further, the selectivity ratio in data set [2] turned out to be 1140. In data set [3], the “Ratio EC50” value is reported as 12.3. The values for the solubility in data set [4] and in data set [5] were 286 µg/mL (≈ 675 µM) and 13 µg/mL (≈ 30.7 µM), respectively. The logP in data set [6] came to 3.84.

Consider `Cc1cc(C#N)cc(C)c1Oc1cc(Nc2ccc(C#N)cc2)c(N)cc1CNCCCO`, for which the EC50 was 6.1 nM in data set [1] and over 2000 nM in data set [7]. The CC50 in the data set on MT2 is 15100 nM. In addition, in data set [2], the selectivity ratio stood at 2480. For the same compound, the “Ratio EC50” value in data set [3] is listed as over 328. Further, the solubility in data set [4] was found to be 290 µg/mL (≈ 657 µM); in data set [5], 236 µg/mL (≈ 534 µM). This compound came in with a logP in data set [6] of 1.81.

As to `Cc1cc(C#N)cc(C)c1Oc1cc(Nc2ccc(C#N)cc2)c(N)cc1CN1CCN(C)CC1`, the values for the half-maximal effective concentration (EC50) in data set [1] and in data set [7] were 170 nM and over 2000 nM, respectively. Further, the CC50 in the data set on MT2 is 96900 nM. Also, the selectivity ratio in data set [2] was found to be 570. The “Ratio EC50” value in data set [3] is reported as over 11.8.

Turning to `Cc1cc(C#N)cc(C)c1Oc1cc(Nc2ccc(C#N)cc2)c(N)cc1COC(C)C`, the EC50 in data set [1] came to 14 nM; in data set [7], 315 nM. Also, the CC50 in the data set on MT2 is 89400 nM. Besides, in data set [2], the selectivity ratio was 6390. The “Ratio EC50” value in data set [3] was determined as 22.5.

For `COCc1cc(N)c(Nc2ccc(C#N)cc2)cc1Oc1c(C)cc(C#N)cc1C`, the EC50 in data set [1] was determined as 3.54 nM; in data set [7] it was 298 nM. Also, the CC50 in the data set with MT2 came to 146000 nM. Further, the selectivity ratio in data set [2] came to 41200. In addition, the “Ratio EC50” value in data set [3] was found to be 84.2. The solubility in data set [4] came to 3.75 µg/mL (≈ 9.41 µM); in data set [5], 0.07 µg/mL (≈ 0.176 µM). Moreover, the log partition coefficient (logP) in data set [6] worked out at 3.84.

On to `CC(=O)OCc1cc(N)c(Nc2ccc(C#N)cc2)cc1Oc1c(C)cc(C#N)cc1C`, for which the EC50 turned out to be 1.06 nM in data set [1] and 374 nM in data set [7]. Besides, in the data set on MT2, the CC50 was found to be 113000 nM. The selectivity ratio in data set [2] was determined as 107000. In addition, the “Ratio EC50” value in data set [3] is 353. The solubility in data set [4] turned out to be 16.7 µg/mL (≈ 39.2 µM); in data set [5] it was 0.2 µg/mL (≈ 0.469 µM). The logP in data set [6] came out at 4.4.

For the compound `COCc1cc(N)c(Nc2ccc(C#N)cc2)cc1Oc1c(C)cc(/C=C/C#N)cc1C`, the EC50 amounted to 5.74 nM in data set [1] and 14.7 nM in data set [7]. Further, in the data set on MT2, the CC50 turned out to be 50300 nM. Also, the selectivity ratio in data set [2] came to 8760. For the same compound, in data set [3], the “Ratio EC50” value was found to be 2.6. In addition, the solubility was 1.7 µg/mL (≈ 4 µM) in data set [4] and 0.11 µg/mL (≈ 0.259 µM) in data set [5]. Besides, in data set [6], the logP is listed as 4.13.

For `COCc1cc(N)c(Nc2ccc(C#N)cc2)cc1Oc1c(C)cc(CCC#N)cc1C`, the results for the EC50 in data set [1] and in data set [7] were 3.25 nM and 2.95 nM, respectively. Further, the selectivity ratio in data set [2] is over 61500. Besides, the “Ratio EC50” value in data set [3] was 0.91. Besides, the solubility in data set [4] was determined as 1.82 µg/mL (≈ 4.27 µM); in data set [5], 0.66 µg/mL (≈ 1.55 µM). Further, the logP in data set [6] worked out at 3.25.

Regarding `CC(=O)OCc1cc(N)c(Nc2ccc(C#N)cc2)cc1Oc1c(C)cc(/C=C/C#N)cc1C`, the 50% effective concentration (EC50) in data set [1] stood at 0.82 nM; in data set [7], 36.5 nM. Also, the CC50 with MT2 was 96300 nM. Also, the selectivity ratio in data set [2] was 117000. The “Ratio EC50” value in data set [3] came to 44.5. The figures for the solubility in data set [4] and in data set [5] were 1.87 µg/mL (≈ 4.13 µM) and 0.49 µg/mL (≈ 1.08 µM), respectively. The compound also yielded a log partition coefficient (logP) in data set [6] of 4.48.

`CC(=O)OCc1cc(N)c(Nc2ccc(C#N)cc2)cc1Oc1c(C)cc(CCC#N)cc1C`: the values for the EC50 in data set [1] and in data set [7] were 0.96 nM and 4.92 nM, respectively. Besides, the CC50 in the data set with MT2 came out at 44800 nM. The selectivity ratio in data set [2] was 46700. Moreover, in data set [3], the “Ratio EC50” value is reported as 5.1. Moreover, the solubility is 2.63 µg/mL (≈ 5.79 µM) in data set [4] and 1.86 µg/mL (≈ 4.09 µM) in data set [5]. This compound had a log partition coefficient (logP) in data set [6] of 2.84.

For `Cc1cc(/C=C/C#N)cc(C)c1Nc1ccnc(Nc2ccc(C#N)cc2)n1` [RILPIVIRINE], the CC50 in the data set on MT2 was found to be 90700 nM. Also, the logP in data set [6] (read-out: logP) is over 5.
